Test results: ChEMBL document CHEMBL1938393, “Multiparameter exploration of piperazine derivatives as δ-opioid receptor agonists for CNS indications” (Bioorg Med Chem Lett, 2012)

Key:
[1] = tested on: MDR1 (P-gp), human; test: Apparent permeability across apical to basolateral side in MDCK cells transfected with human MDR1 gene; assay type: ADME, cell-based, Canis lupus familiaris; conditions: dog
Method in brief: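 Transport assay on MDCK cell monolayers transfected with the human MDR1 gene; flux measured in the apical-to-basolateral direction.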

[2] = Intrinsic clearance in human liver microsomes; assay type: ADME, Microsome; conditions: read-out: CLH
[3] = target: Delta-type opioid receptor (Homo sapiens, UniProt P41143); test: Displacement of [I125]deltorphin from delta-opioid receptor overexpressed in human HEK293 cells; assay type: cell-based
[4] = tested on: HEK293; test: Selectivity ratio of IC50 for mu-opioid receptor overexpressed in human HEK293 cells to IC50 for delta-opioid receptor overexpressed in human HEK293 cells; assay type: cell-based
[5] = target: Voltage-gated inwardly rectifying potassium channel KCNH2 (Homo sapiens, UniProt Q12809); test: Inhibition of human Erg
Voltage-gated inwardly rectifying potassium channel KCNH2, sequence (Q12809 whole entry): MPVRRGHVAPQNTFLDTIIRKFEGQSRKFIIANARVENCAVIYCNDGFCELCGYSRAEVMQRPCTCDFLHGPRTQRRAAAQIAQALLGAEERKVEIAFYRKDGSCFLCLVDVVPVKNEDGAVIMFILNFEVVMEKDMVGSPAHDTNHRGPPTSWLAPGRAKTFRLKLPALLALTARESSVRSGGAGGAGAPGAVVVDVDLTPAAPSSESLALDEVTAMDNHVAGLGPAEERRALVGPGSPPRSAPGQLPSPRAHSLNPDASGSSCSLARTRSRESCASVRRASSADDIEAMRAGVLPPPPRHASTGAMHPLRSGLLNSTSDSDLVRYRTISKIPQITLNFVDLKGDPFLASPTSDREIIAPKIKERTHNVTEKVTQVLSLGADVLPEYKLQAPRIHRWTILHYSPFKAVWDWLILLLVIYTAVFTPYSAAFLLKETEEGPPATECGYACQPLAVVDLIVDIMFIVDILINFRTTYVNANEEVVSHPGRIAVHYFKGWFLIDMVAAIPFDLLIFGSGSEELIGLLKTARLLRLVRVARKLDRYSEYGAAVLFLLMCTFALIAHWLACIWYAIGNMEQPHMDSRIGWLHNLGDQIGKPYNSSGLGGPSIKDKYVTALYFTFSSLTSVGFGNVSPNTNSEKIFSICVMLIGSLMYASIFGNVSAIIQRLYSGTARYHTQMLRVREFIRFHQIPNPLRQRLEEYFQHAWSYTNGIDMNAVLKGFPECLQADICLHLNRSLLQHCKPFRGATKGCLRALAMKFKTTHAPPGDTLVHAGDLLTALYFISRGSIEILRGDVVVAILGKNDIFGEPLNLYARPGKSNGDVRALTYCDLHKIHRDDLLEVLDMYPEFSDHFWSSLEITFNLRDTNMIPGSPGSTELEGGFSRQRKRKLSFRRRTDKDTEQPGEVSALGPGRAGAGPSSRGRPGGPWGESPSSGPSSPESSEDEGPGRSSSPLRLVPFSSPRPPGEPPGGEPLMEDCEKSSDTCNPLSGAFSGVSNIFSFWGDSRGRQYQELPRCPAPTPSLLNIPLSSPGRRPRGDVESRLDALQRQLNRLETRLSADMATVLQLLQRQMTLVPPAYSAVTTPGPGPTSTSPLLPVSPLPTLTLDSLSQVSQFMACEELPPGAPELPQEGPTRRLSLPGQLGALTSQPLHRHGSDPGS

Delta-type opioid receptor, sequence (P41143 whole entry): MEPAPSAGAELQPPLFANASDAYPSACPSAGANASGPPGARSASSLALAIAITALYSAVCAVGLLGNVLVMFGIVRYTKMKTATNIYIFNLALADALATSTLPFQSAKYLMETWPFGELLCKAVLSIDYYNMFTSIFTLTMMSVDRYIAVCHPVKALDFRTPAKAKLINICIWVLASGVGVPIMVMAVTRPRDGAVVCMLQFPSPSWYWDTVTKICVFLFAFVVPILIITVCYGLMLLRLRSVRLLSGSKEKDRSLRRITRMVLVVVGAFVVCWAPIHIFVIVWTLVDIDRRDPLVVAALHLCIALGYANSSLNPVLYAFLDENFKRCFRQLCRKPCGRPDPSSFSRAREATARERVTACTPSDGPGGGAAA

## CCOC(=O)Nc1ccccc1[C@@H](c1ccc(C(=O)N(CC)CC)cc1)N1CCN(Cc2cscn2)CC1
[1]
  Papp A→B: < 0.1 ×10⁻⁶ cm/s
[2]
  microsomal CLint: 430 µL/min/mg

## CCN(C)C(=O)c1ccc([C@H](c2cccnc2)N2CCN(Cc3cscn3)CC2)cc1
[1]
  Papp A→B: < 0.1 ×10⁻⁶ cm/s
[3]
  IC50: 4.7 nM
[2]
  microsomal CLint: 40 µL/min/mg

## CN(CCO)C(=O)c1ccc([C@H](c2cccc(NC(=O)C3CC3)c2)N2CCN(Cc3ccc(F)cc3)CC2)cc1
[1]
  Papp A→B: < 0.1 ×10⁻⁶ cm/s
[3]
  IC50: 0.27 nM
[4]
  Ratio IC50: 11000
[5]
  IC50: 15000 nM
[2]
  microsomal CLint: 36 µL/min/mg

## CCOC(=O)Nc1ccc([C@@H](c2ccc(C(=O)N(CC)CC)cc2)N2CCN(Cc3cscn3)CC2)cc1
[1]
  Papp A→B: 0.13 ×10⁻⁶ cm/s
[3]
  IC50: 1.3 nM
[4]
  Ratio IC50: 2700
[5]
  IC50: 7300 nM
[2]
  microsomal CLint: 21 µL/min/mg

## CCN(CC)C(=O)c1ccc([C@H](c2cccc(NC(=O)C3CC3)c2)N2CCN(Cc3ccc(F)cc3)CC2)cc1
[1]
  Papp A→B: < 0.1 ×10⁻⁶ cm/s
[3]
  IC50: 0.29 nM
[4]
  Ratio IC50: 5200
[5]
  IC50: 11000 nM
[2]
  microsomal CLint: 150 µL/min/mg

## CCN(C)C(=O)c1ccc([C@H](c2cccc(NC(=O)C3CC3)c2)N2CCN(CCCOC)CC2)cc1
[3]
  IC50: 23 nM
[4]
  Ratio IC50: 33
[5]
  IC50: 13000 nM
[2]
  microsomal CLint: < 4 µL/min/mg

## O=C(Nc1cccc([C@@H](c2ccc(C(=O)N3CCC3)cc2)N2CCN(Cc3ccc(F)cc3)CC2)c1)C1CC1
[1]
  Papp A→B: < 0.1 ×10⁻⁶ cm/s
[3]
  IC50: 0.9 nM
[4]
  Ratio IC50: 480
[5]
  IC50: 3600 nM
[2]
  microsomal CLint: 49 µL/min/mg

## CCN(C)C(=O)c1ccc([C@H](c2ccccn2)N2CCN(Cc3ccccn3)CC2)cc1
[1]
  Papp A→B: 0.25 ×10⁻⁶ cm/s
[3]
  IC50: 5.2 nM
[4]
  Ratio IC50: > 1900
[5]
  IC50: > 33000 nM
[2]
  microsomal CLint: 20 µL/min/mg

## CCN(C)C(=O)c1ccc([C@H](c2cccc(NC(=O)OC)c2)N2CCN(Cc3cscn3)CC2)cc1
[1]
  Papp A→B: 0.12 ×10⁻⁶ cm/s
[3]
  IC50: 0.094 nM
[4]
  Ratio IC50: 15000
[5]
  IC50: 17000 nM
[2]
  microsomal CLint: 38 µL/min/mg

## CCOC(=O)Nc1cccc([C@@H](c2ccc(C(=O)N(C)CC)cc2)N2CCN(Cc3nc[nH]c3C)CC2)c1
[1]
  Papp A→B: < 0.1 ×10⁻⁶ cm/s
[3]
  IC50: 0.26 nM
[4]
  Ratio IC50: 14000
[5]
  IC50: > 33000 nM
[2]
  microsomal CLint: 17 µL/min/mg

## CCN(CC)C(=O)c1ccc([C@H](c2cccc(NC(=O)OC)c2)N2CCN(Cc3cncs3)CC2)cc1
[1]
  Papp A→B: 0.22 ×10⁻⁶ cm/s
[3]
  IC50: 0.35 nM
[2]
  microsomal CLint: 100 µL/min/mg

## CCOC(=O)Nc1ccccc1[C@@H](c1ccc(C(=O)N(CC)CC)cc1)N1CCN(Cc2ccccn2)CC1
[1]
  Papp A→B: 0.43 ×10⁻⁶ cm/s
[3]
  IC50: 1.4 nM
[4]
  Ratio IC50: > 6000
[5]
  IC50: 9900 nM
[2]
  microsomal CLint: 650 µL/min/mg

## CCOC(=O)Nc1cccc([C@@H](c2ccc(C(=O)N3CCC3)cc2)N2CCN(Cc3cccnc3)CC2)c1
[1]
  Papp A→B: 0.18 ×10⁻⁶ cm/s
[3]
  IC50: 4.1 nM
[4]
  Ratio IC50: > 2200
[5]
  IC50: 11000 nM
[2]
  microsomal CLint: 53 µL/min/mg

## CCN(C)C(=O)c1ccc([C@H](c2cccnc2)N2CCN(Cc3ccccn3)CC2)cc1
[1]
  Papp A→B: 0.12 ×10⁻⁶ cm/s
[3]
  IC50: 2 nM
[4]
  Ratio IC50: > 5100
[5]
  IC50: 13000 nM
[2]
  microsomal CLint: 33 µL/min/mg

## CCN(CC)C(=O)c1ccc([C@H](c2cccc(NC(=O)C3CC3)c2)N2CCN(CCOC)CC2)cc1
[1]
  Papp A→B: < 0.1 ×10⁻⁶ cm/s
[3]
  IC50: 1.1 nM
[4]
  Ratio IC50: > 9400
[5]
  IC50: > 30000 nM
[2]
  microsomal CLint: 26 µL/min/mg

## CCN(C)C(=O)c1ccc([C@H](c2cccc(NC(=O)C3CC3)c2)N2CCN(Cc3nc(C)cs3)CC2)cc1
[3]
  IC50: > 100 nM
[4]
  Ratio IC50: < 100
[5]
  IC50: 18000 nM
[2]
  microsomal CLint: 160 µL/min/mg

## CCOC(=O)Nc1cccc([C@@H](c2ccc(C(=O)N(CC)CC)cc2)N2CCN(Cc3cscn3)CC2)c1
[1]
  Papp A→B: < 0.1 ×10⁻⁶ cm/s
[3]
  IC50: 0.071 nM
[4]
  Ratio IC50: 6200
[5]
  IC50: 5400 nM
[2]
  microsomal CLint: 210 µL/min/mg

## CCOC(=O)Nc1cccc([C@@H](c2ccc(C(=O)N(C)CC)cc2)N2CCN(Cc3c[nH]c(C)n3)CC2)c1
[1]
  Papp A→B: < 0.1 ×10⁻⁶ cm/s
[3]
  IC50: 0.7 nM
[4]
  Ratio IC50: > 12000
[5]
  IC50: > 33000 nM
[2]
  microsomal CLint: < 4 µL/min/mg

## CCN(C)C(=O)c1ccc([C@H](c2cccc(NC(=O)C3CCC3)c2)N2CCN(Cc3cccnc3)CC2)cc1
[1]
  Papp A→B: < 0.1 ×10⁻⁶ cm/s
[3]
  IC50: 6.6 nM
[4]
  Ratio IC50: > 1500
[5]
  IC50: 28000 nM
[2]
  microsomal CLint: 85 µL/min/mg

## CCN(CC)C(=O)c1ccc([C@H](c2cccc(NC(=O)C3CC3)c2)N2CCN(Cc3ccccn3)CC2)cc1
[3]
  IC50: 0.068 nM
[4]
  Ratio IC50: > 120000
[5]
  IC50: 20000 nM
[2]
  microsomal CLint: 260 µL/min/mg

## CCN(CC)C(=O)c1ccc([C@H](c2cccc(NC(=O)OC)c2)N2CCN(Cc3cccnc3)CC2)cc1
[1]
  Papp A→B: 0.3 ×10⁻⁶ cm/s
[2]
  microsomal CLint: 110 µL/min/mg
